Assays:
[1] = test system: lung (A549) cancer cell line; assay: SRB cytotoxicity assay in 2D monolayers, dark vs green light; type: cell-based, human; details: read-out: EC50 (cell growth inhibition); A549 2D, dark (0 J cm^−2)
Summary of the method: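 Cells were given test compound for 24 h. They were then irradiated (520 nm, 15 min, 21 mW cm−2, 19 J cm−2) or kept dark, and incubated a further 48 h. Cells were fixed in 10% TCA for 48 h at 4 °C and stained with 0.6% SRB. Absorbance was averaged over triplicate wells and viability taken relative to untreated wells. There were three biological replicates from different passages.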

[2] = at 3.3 μM; cited from earlier work
[3] = reference value, aerated CD3OD; cited from earlier work
[4] = test system: wild type zebrafish embryos; details: intravenous or retro-orbital injection, embryo type not stated; cited from earlier work

## N.N.[Cl][Pt][Cl] [Cisplatin]
[1]
  EC50: 3 µM
[2]
  Platinum content in the nucleus: 0.6 ng Pt/10^6 cells

## [Ru+2].c1ccc(-c2ccccn2)nc1.c1ccc(-c2ccccn2)nc1.c1ccc(-c2ccccn2)nc1 [[Ru(bpy)3]^2+]
[3]
  1O2 generation quantum yield Φ^refΔ: 0.73

## Cc1ccnc(-c2cc(C)ccn2)c1.Cc1ccnc(-c2cc(C)ccn2)c1.[Cl-].[Cl-].[Ru+2].c1csc(-c2ccc(-c3ccc(-c4nc5c6cccnc6c6ncccc6c5[nH]4)s3)s2)c1 [TLD-1433]
[4]
  MTD in zebrafish embryo: 4.6 mM

Reference: paper PMC9200134 (Chemical Science, 2022)
